Experimental data taken from ChEMBL document CHEMBL1221306, “Synthesis, activity, and pharmacokinetic properties of a series of conformationally-restricted thiourea analogs as novel hepatitis C virus inhibitors” (Bioorg Med Chem, 2010).

Experiments:
[1] = Cytotoxicity against human HuH7 cells after 24 hrs; type: cell-based, Huh-7
Hepatitis C virus = experiment: Antiviral activity against HCV1b infected in human HuH7 cells assessed as inhibition of viral replication after 24 hrs; type: functional, organism-based, Hepacivirus hominis; details: genotype 1b, Huh-7, 24 h
[2] = Cmax in Sprague-Dawley rat at 25 mg/kg, po; type: ADME, organism-based; set-up: dose 25 mg/kg, route oral; details: in vivo
Summary of the method: (§1)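 Male rats (330–380 g, 9–10 weeks old, n = 3) were given the compound as a solution in DMA/propylene glycol (20:80, v/v), either iv at 5 mg/kg or po at 25 mg/kg. Rats were fasted and had jugular-vein cannulae. Blood was sampled at 0, 2, 5 (iv only) and 15 min, 30 min, and 1, 2, 4, 6, 8 and 24 h. Plasma was assayed by HPLC–MS/MS and analysed non-compartmentally.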

[3] = Half life in Sprague-Dawley rat at 25 mg/kg, po; type: ADME, organism-based; set-up: dose 25 mg/kg, route oral; details: in vivo; summary of the method: as §1
[4] = Clearance in Sprague-Dawley rat at 5 mg/kg, iv; type: ADME, organism-based; set-up: dose 5 mg/kg, route intravenous; details: in vivo; summary of the method: as §1
[5] = Half life in Sprague-Dawley rat at 5 mg/kg, iv; type: ADME, organism-based; set-up: dose 5 mg/kg, route intravenous; details: in vivo; summary of the method: as §1
[6] = Volume of distribution at steady state in Sprague-Dawley rat at 5 mg/kg, iv; type: ADME, organism-based; set-up: dose 5 mg/kg, route intravenous; details: in vivo, read-out: Vdss; summary of the method: as §1
[7] = Tmax in Sprague-Dawley rat at 25 mg/kg, po; type: ADME, organism-based; set-up: dose 25 mg/kg, route oral; details: in vivo; summary of the method: as §1
[8] = AUC in Sprague-Dawley rat at 25 mg/kg, po; type: ADME, organism-based; set-up: dose 25 mg/kg, route oral; details: plasma; summary of the method: as §1
[9] = Oral bioavailability in Sprague-Dawley rat at 25 mg/kg; type: ADME, organism-based; details: in vivo; summary of the method: as §1
[10] = AUC in Sprague-Dawley rat at 5 mg/kg, iv; type: ADME, organism-based; set-up: dose 5 mg/kg, route intravenous; details: plasma; summary of the method: as §1

EC50 (Hepatitis C virus) [µM] | SMILES | CC50 at 24 h [1] [µM] | other results
2.09 | NC(=S)Nc1ccc2c(c1)Cc1ccccc1-2 | > 50 | –
0.3 | NC(=S)Nc1ccc2c(c1)Cc1cc(Br)ccc1-2 | > 50 | Cmax [2]: 106 ng/mL; half-life [3]: 3.8 h; clearance [4]: 17 mL/min/kg; half-life [5]: 2.6 h; Vd [6]: 2.8 L/kg; Tmax [7]: 0.7 h; AUC [8]: 294 ng·h/mL; bioavailability [9]: 1.2%; AUC [10]: 4940 ng·h/mL
0.57 | NC(=S)Nc1ccc2c(c1)C(=O)c1cc(Br)ccc1-2 | > 50 | Cmax [2]: 65.3 ng/mL; half-life [3]: 1.7 h; clearance [4]: 127 mL/min/kg; half-life [5]: 1.4 h; Vd [6]: 2 L/kg; Tmax [7]: 0.25 h; AUC [8]: 43 ng·h/mL; bioavailability [9]: 1.3%; AUC [10]: 655 ng·h/mL
21 | NC(=S)Nc1ccc2c(c1)-c1ccccc1C2=O | > 50 | –
5.51 | COc1cc2c(cc1NC(N)=S)oc1ccccc12 | > 50 | –
7.55 | CCn1c2ccccc2c2cc(NC(N)=S)ccc21 | > 50 | –
> 50 | NC(=S)Nc1ccc2oc(=O)c3ccccc3c2c1 | > 50 | –
> 50 | NC(=S)Nc1ccc2c(c1)N1CCN=C1S2 | > 50 | –
> 50 | NC(=S)Nc1ccc2cn[nH]c2c1 | > 50 | –
> 50 | NC(=S)Nc1ccc2nn[nH]c2c1 | > 50 | –
> 50 | NC(=S)Nc1ccc2[nH]ncc2c1 | > 50 | –
> 50 | NC(=O)Nc1ccc2c(c1)Cc1cc(Br)ccc1-2 | > 50 | –
42.8 | S=C(Nc1ccccc1)Nc1ccc2c(c1)Cc1cc(Br)ccc1-2 | 46.2 | –
> 50 | S=C(NCc1ccccc1)Nc1ccc2c(c1)Cc1cc(Br)ccc1-2 | > 50 | –
15.4 | S=C(Nc1ccc2c(c1)Cc1cc(Br)ccc1-2)Nc1cccc2ccccc12 | > 50 | –
34.1 | S=C(Nc1ccc(N2CCOCC2)cc1)Nc1ccc2c(c1)Cc1cc(Br)ccc1-2 | 18.1 | –
> 50 | S=C(Nc1cccnc1)Nc1ccc2c(c1)Cc1cc(Br)ccc1-2 | 19.7 | –
> 50 | CNC(=S)Nc1ccc2c(c1)Cc1cc(Br)ccc1-2 | > 50 | –
> 50 | CCNC(=S)Nc1ccc2c(c1)Cc1cc(Br)ccc1-2 | > 50 | –
> 50 | NC(=S)Nc1ccc2c(c1)Cc1cc(N)ccc1-2 | > 50 | –
1.11 | CN(C)c1ccc2c(c1)Cc1cc(NC(N)=S)ccc1-2 | > 50 | –
0.83 | CCN(CC)c1ccc2c(c1)Cc1cc(NC(N)=S)ccc1-2 | > 50 | –
0.44 | CCCN(CCC)c1ccc2c(c1)Cc1cc(NC(N)=S)ccc1-2 | 19.5 | –
0.72 | CCCCN(CCCC)c1ccc2c(c1)Cc1cc(NC(N)=S)ccc1-2 | 40.7 | –
0.39 | NC(=S)Nc1ccc2c(c1)Cc1cc(N(Cc3ccccc3)Cc3ccccc3)ccc1-2 | 35.6 | –
0.42 | CCCNc1ccc2c(c1)Cc1cc(NC(N)=S)ccc1-2 | > 50 | –
0.38 | CCCCNc1ccc2c(c1)Cc1cc(NC(N)=S)ccc1-2 | > 50 | –
0.49 | NC(=S)Nc1ccc2c(c1)Cc1cc(NCc3ccccc3)ccc1-2 | > 50 | –
– | NC(=S)Nc1cccc(Oc2ccccc2)c1 | > 50 | –
